Data from publication PMC9065027 (RSC Advances, 2019).

What was measured:
[1] = system: amastigote parasite Leishmania amazonensis; settings: cited from earlier work
LdNH = experiment: NMR Saturation Transfer Difference; format: binding, Leishmania donovani; settings: 100 μM LdNH, 2 mM compound, 2 s saturation time
Outline: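 STD spectra acquired in alternating scans, on-resonance at −1 ppm and off-resonance at 20 ppm. DPFGSE water suppression, 2 s saturation time, 1024 scans.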

HSV-1 = settings: cited from earlier work
HSV-2 = settings: cited from earlier work

Compound	leishmanicidal activity IC50 [1]	IC50 ([1]; read-out: leishmanicidal activity IC50, value in brackets)	STD signals in presence of LdNH (LdNH)	anti-viral activity EC50 (HSV-1)	anti-viral activity EC50 (HSV-2)
C[C@@H]1O[C@@H](Oc2c(-c3ccc(O)cc3)oc3cc(O)cc(O)c3c2=O)[C@H](O)[C@H](O)[C@H]1O [compound 1, kaempferol 3-O-α-L-rhamnopyranoside]	70 µg/mL	162 µM	only weak resonances	–	–
C[C@@H]1O[C@@H](Oc2c(-c3ccc(O)cc3)oc3cc(O)cc(O)c3c2=O)[C@H](O[C@@H]2OC[C@@H](O)[C@H](O)[C@H]2O)[C@H](O)[C@H]1O [compound 2, kaempferol 3-O-β-D-xylopyranosyl-(1→2)-α-L-rhamnopyranoside]	–	–	much more intense	7.4 µg/mL	9.0 µg/mL
